{"source": "ChEMBL document CHEMBL4359872", "about": "“Identification of potent triazolylpyridine nicotinamide phosphoribosyltransferase (NAMPT) inhibitors bearing a 1,2,3-triazole tail group” (Eur J Med Chem, 2019)", "key": {"[1]": {"assay": "Cytotoxicity against human SH-SY5Y cells assessed as cell viability at 1 uM measured after 48 hrs by MTT assay relative to control", "assay_type": "cell-based", "conditions": "read-out: Activity"}, "[2]": {"tested_on": "SH-SY5Y", "assay": "Cytotoxicity against human SH-SY5Y cells measured after 48 hrs by MTT assay", "assay_type": "cell-based"}, "[3]": {"biological_target": "Nicotinamide phosphoribosyltransferase (Mus musculus, UniProt Q99KQ4)", "sequence (Q99KQ4 whole entry)": "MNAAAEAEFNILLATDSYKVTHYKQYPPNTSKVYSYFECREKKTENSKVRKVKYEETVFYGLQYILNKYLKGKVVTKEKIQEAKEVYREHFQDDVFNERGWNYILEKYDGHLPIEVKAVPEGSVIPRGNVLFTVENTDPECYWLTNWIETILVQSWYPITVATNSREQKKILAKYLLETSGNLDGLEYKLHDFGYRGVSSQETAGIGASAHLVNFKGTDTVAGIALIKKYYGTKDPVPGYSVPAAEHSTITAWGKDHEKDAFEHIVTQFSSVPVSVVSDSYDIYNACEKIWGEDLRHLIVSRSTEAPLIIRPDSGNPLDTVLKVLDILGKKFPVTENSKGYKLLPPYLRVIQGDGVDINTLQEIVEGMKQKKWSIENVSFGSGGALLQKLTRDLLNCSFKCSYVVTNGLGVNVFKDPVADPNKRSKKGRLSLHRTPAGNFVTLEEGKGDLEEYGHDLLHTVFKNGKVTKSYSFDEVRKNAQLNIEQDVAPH", "assay": "Inhibition of recombinant mouse wild-type NAMPT expressed in bacterial expression system using PRPP as substrate in presence of mouse NMNAT-3 measured for 1 hr by fluorescence assay", "outline": "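In vitro NAMPT enzymatic assay run as concentration-response curves, with IC50 derived from the curves. Mean ± SD of three independent experiments (n = 6).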"}, "[4]": {"assay": "Kinetic aqueous solubility of the compound in 80:20 PBS/acetonitrile solution at 200 to 500 uM by HTS assay", "assay_type": "physicochemical", "conditions": "read-out: Kinetic_solubility"}, "[5]": {"assay": "Thermodynamic solubility of compound in water after 24 hrs by LC-UV based shake flask method", "assay_type": "physicochemical", "conditions": "buffer", "outline": "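Thermodynamic water solubility measured by saturation shake flask, with the concentration of the saturated solution reported.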"}, "[6]": {"tested_on": "Lymphocyte", "assay": "Genotoxicity in human primary lymphocytes in presence of S9 fraction by GreenScreen assay", "assay_type": "toxicity, cell-based"}, "[7]": {"tested_on": "Lymphocyte", "assay": "Genotoxicity in human primary lymphocytes assessed as induction of DNA damage up to 1000 uM by GreenScreen assay", "assay_type": "toxicity, cell-based"}, "[8]": {"tested_on": "TK6", "assay": "Genotoxicity in human TK6 cells in presence of S9 fraction by GreenScreen assay", "assay_type": "toxicity, cell-based"}, "[9]": {"tested_on": "TK6", "assay": "Genotoxicity in human TK6 cells assessed as induction of DNA damage up to 1000 uM by GreenScreen assay", "assay_type": "toxicity, cell-based"}, "[10]": {"assay": "Drug metabolism in human liver microsomes assessed as aliphatic hydroxylation of paraffin linker at 50 uM measured after 60 mins […] by LC-ESI/MS analysis", "assay_type": "ADME, Microsome", "conditions": "1 h"}, "[11]": {"assay": "Drug metabolism in human liver microsomes assessed as pyridine N-oxidation at 50 uM measured after 60 mins […] by LC-ESI/MS analysis", "assay_type": "ADME, Microsome", "conditions": "1 h"}, "[12]": {"assay": "Drug metabolism in human liver microsomes assessed as oxidative N-dealkylation at 50 uM measured after 60 mins […] by LC-ESI/MS analysis", "assay_type": "ADME, Microsome", "conditions": "1 h"}, "[13]": {"assay": "Drug metabolism in Wistar Han rat liver microsomes assessed as aliphatic hydroxylation of paraffin linker at 50 uM measured after 60 mins […] by LC-ESI/MS analysis", "assay_type": "ADME, Microsome", "conditions": "1 h"}, "[14]": {"assay": "Drug metabolism in Wistar Han rat liver microsomes assessed as pyridine N-oxidation at 50 uM measured after 60 mins […] by LC-ESI/MS analysis", "assay_type": "ADME, Microsome", "conditions": "1 h"}, "[15]": {"assay": "Drug metabolism in Wistar Han rat liver microsomes assessed as oxidative N-dealkylation at 50 uM measured after 60 mins […] by LC-ESI/MS analysis", "assay_type": "ADME, Microsome", "conditions": "1 h"}, "[16]": {"assay": "Kinetic aqueous solubility of the compound in 80:20 PBS/acetonitrile solution at 200 uM by HTS assay", "assay_type": "physicochemical", "conditions": "buffer"}, "[17]": {"assay": "Permeability across apical side to basolateral side in human Caco2 cells at 30 uM after 4 hrs by HPLC analysis", "assay_type": "ADME, cell-based", "conditions": "caco-2, 4 h", "outline": "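Caco-2 monolayer used to measure apical-to-basal transfer, reported as % permeability and Papp. Terbutaline served as the positive control; n = 3.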"}, "[18]": {"assay": "Half-life in human", "assay_type": "ADME"}, "[19]": {"assay": "Toxicity in Crl:CD Sprague-Dawley rat retina at 200 mg/kg, po administered once daily for 5 days via gavage by hematoxylin and eosin staining based microscopic analysis", "assay_type": "organism-based", "conditions": "in vivo, 120 h"}, "[20]": {"assay": "Toxicity in Crl:CD Sprague-Dawley rat heart assessed as hypereosinophilia at 200 mg/kg, po administered once daily via gavage for 5 days by hematoxylin and eosin staining based microscopic analysis", "assay_type": "organism-based", "conditions": "in vivo, 120 h"}, "[21]": {"assay": "Toxicity in Crl:CD Sprague-Dawley rat heart assessed as increase in cardiomyocytes cytoplasmic vacuolation at 200 mg/kg, po administered once daily for 5 days via gavage by hematoxylin and eosin staining based microscopic analysis", "assay_type": "organism-based", "conditions": "in vivo, 120 h"}, "[22]": {"tested_on": "4T1", "assay": "Antitumor activity against mouse 4T1 cells implanted in BALB/c mouse assessed as reduction in tumour volume at 10 mg/kg, ip bid for 12 days by vernier caliper method", "assay_type": "functional, organism-based", "outline": "(§1)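 Tumour cells implanted in the mammary gland. Dosing began at day 14, once tumours were palpable, after randomization into vehicle and treated groups of 4 mice each. Compound given intraperitoneally at 10 mg/kg twice a day for 12 consecutive days. Data are means of two independent experiments.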"}, "[23]": {"tested_on": "4T1", "assay": "Antitumor activity against mouse 4T1 cells implanted in BALB/c mouse assessed as reduction in tumor weight at 10 mg/kg, ip bid for 12 days", "assay_type": "functional, organism-based", "outline": "as §1"}, "[24]": {"tested_on": "4T1", "assay": "Antitumor activity against mouse 4T1 cells implanted in Balb/c mouse mouse assessed as inhibition of tumor metastasis at 10 mg/kg, ip bid for 12 days measured post last dose by crystal violet staining based thioguanine clonogenic assay", "assay_type": "functional, organism-based", "outline": "as §1"}, "[25]": {"assay": "Toxicity in Crl:CD Sprague-Dawley rat heart assessed as interstitial expansion at 200 mg/kg, po administered once daily for 5 days via gavage by hematoxylin and eosin staining based microscopic analysis", "assay_type": "organism-based", "conditions": "in vivo, 120 h"}, "[26]": {"biological_target": "Nicotinamide phosphoribosyltransferase (Homo sapiens) (UniProt P43490)", "sequence (P43490 whole entry, looked up)": "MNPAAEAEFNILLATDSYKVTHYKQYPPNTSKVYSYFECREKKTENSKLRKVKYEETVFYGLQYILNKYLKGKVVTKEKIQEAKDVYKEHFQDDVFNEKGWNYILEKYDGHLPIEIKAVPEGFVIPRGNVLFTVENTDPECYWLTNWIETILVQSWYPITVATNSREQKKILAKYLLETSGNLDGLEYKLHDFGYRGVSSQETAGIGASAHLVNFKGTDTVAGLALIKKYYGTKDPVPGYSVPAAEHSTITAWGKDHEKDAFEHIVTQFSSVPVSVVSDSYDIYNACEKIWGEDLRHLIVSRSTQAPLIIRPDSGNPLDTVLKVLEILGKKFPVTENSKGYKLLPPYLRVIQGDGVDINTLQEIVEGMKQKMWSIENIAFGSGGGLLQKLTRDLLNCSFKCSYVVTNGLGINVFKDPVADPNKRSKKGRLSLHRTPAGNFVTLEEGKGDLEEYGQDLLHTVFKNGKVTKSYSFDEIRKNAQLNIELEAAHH", "assay": "Inhibition of NAMPT in human SH-SY5Y cells assessed as reduction in NAD levels at 100 nM measured after 16 hrs by diaphorase and resazurin dye based fluorescence assay relative to control", "assay_type": "cell-based", "outline": "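SH-SY5Y cells treated at 100 nM for 16 h, then NAD level reduction measured as % of control. Mean ± SD of two independent experiments (n = 6).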"}, "[27]": {"assay": "Selectivity ratio of EC50 for cytotoxicity against human SH-SY5Y cells to IC50 for recombinant mouse wild-type NAMPT expressed in bacterial expression system", "assay_type": "cell-based"}, "[28]": {"tested_on": "SH-SY5Y", "assay": "Cytotoxicity against human SH-SY5Y cells assessed as cell viability at 10 uM measured after 48 hrs by MTT assay relative to control", "assay_type": "functional", "conditions": "read-out: Activity"}}, "note": "Calls of active or inactive are those of the source. The rule behind the calls is not given here."}
{"compound": "O=C(NCCCCCCCn1cc(-c2cccnc2)nn1)c1ccccc1-n1cc(CN(CCO)CCO)nn1", "values": [{"measurement": "viability at 48 h, 1 µM", "setting": "[1]", "value": 37.8, "unit": "%"}, {"measurement": "EC50", "setting": "[2]", "value": "> 500", "unit": "nM"}, {"measurement": "IC50", "setting": "[3]", "value": 73.8, "unit": "nM"}, {"measurement": "solubility kinetic", "setting": "[4]", "value": "200 to 500", "unit": "µM"}]}
{"compound": "O=C(NCCCCCCCn1cc(-c2cccnc2)nn1)c1ccccc1-c1ccccc1", "values": [{"measurement": "Therm_solubility", "setting": "[5]", "value": "Soluble"}, {"measurement": "LEC", "setting": "[6]", "value": 125, "unit": "µM"}, {"measurement": "Activity", "setting": "[7]", "value": "Non-Toxic"}, {"measurement": "MTC", "setting": "[8]", "value": 125, "unit": "µM"}, {"measurement": "Activity", "setting": "[9]", "value": "Non-Toxic"}, {"measurement": "Drug metabolism", "setting": "[10]", "value": "Metabolite_Detected"}, {"measurement": "Drug metabolism", "setting": "[11]", "value": "Metabolite_Detected"}, {"measurement": "Drug metabolism", "setting": "[12]", "value": "Metabolite_Detected"}, {"measurement": "Drug metabolism", "setting": "[13]", "value": "Metabolite_Detected"}, {"measurement": "Drug metabolism", "setting": "[14]", "value": "Metabolite_Detected"}, {"measurement": "Drug metabolism", "setting": "[15]", "value": "Metabolite_Detected"}, {"measurement": "Kinetic_solubility", "setting": "[16]", "value": "Soluble"}]}
{"compound": "CC(C)(C)NCC(O)c1cc(O)cc(O)c1", "note": "(centres undefined) [TERBUTALINE]", "values": [{"measurement": "permeability", "setting": "[17]", "value": 52.7, "unit": "%"}]}
{"compound": "O=C(NCCCCCCCn1cc(-c2ccc[n+]([O-])c2)nn1)c1ccccc1-c1ccccc1", "values": [{"measurement": "viability at 48 h, 1 µM", "setting": "[1]", "value": 103, "unit": "%"}, {"measurement": "IC50", "setting": "[3]", "value": "> 500", "unit": "nM"}]}
{"compound": "O=C(NCCCCCCCn1cc(-c2cccnc2)nn1)c1ccccc1-c1c[nH]nn1", "values": [{"measurement": "viability at 48 h, 1 µM", "setting": "[1]", "value": 23.5, "unit": "%"}, {"measurement": "EC50", "setting": "[2]", "value": 86.5, "unit": "nM"}, {"measurement": "IC50", "setting": "[3]", "value": 42.5, "unit": "nM"}]}
{"compound": "O=C(NCCCCCCCn1cc(-c2cccnc2)nn1)c1ccccc1-n1cc(CN2CCOCC2)nn1", "values": [{"measurement": "viability at 48 h, 1 µM", "setting": "[1]", "value": 30, "unit": "%"}, {"measurement": "EC50", "setting": "[2]", "value": "> 500", "unit": "nM"}, {"measurement": "IC50", "setting": "[3]", "value": 49.6, "unit": "nM"}, {"measurement": "solubility kinetic", "setting": "[4]", "value": "200 to 500", "unit": "µM"}]}
{"compound": "N#CN=C(NCCCCCCOc1ccc(Cl)cc1)Nc1ccncc1", "note": "[CHS-828]", "values": [{"measurement": "half-life", "setting": "[18]", "value": 2.1, "unit": "h"}, {"measurement": "Activity", "setting": "[19]", "value": "Non-Toxic"}, {"measurement": "Activity", "setting": "[20]", "value": "Non-Toxic"}, {"measurement": "Activity", "setting": "[21]", "value": "Non-Toxic"}, {"measurement": "Activity", "setting": "[22]", "value": "Active"}, {"measurement": "Activity", "setting": "[23]", "value": "Active"}, {"measurement": "inhibition", "setting": "[24]", "value": "Active"}, {"measurement": "Activity", "setting": "[25]", "value": "Non-Toxic"}]}
{"compound": "O=C(NCCCCCCCn1cc(-c2cccnc2)nn1)c1ccccc1-n1cc(CN2CCC(O)CC2)nn1", "values": [{"measurement": "viability at 48 h, 1 µM", "setting": "[1]", "value": 91.7, "unit": "%"}, {"measurement": "EC50", "setting": "[2]", "value": "> 10000", "unit": "nM"}, {"measurement": "IC50", "setting": "[3]", "value": 41.8, "unit": "nM"}, {"measurement": "permeability", "setting": "[17]", "value": "< 1", "unit": "%"}, {"measurement": "solubility kinetic", "setting": "[4]", "value": "200 to 500", "unit": "µM"}, {"measurement": "inhibition", "setting": "[26]", "value": 30, "unit": "%"}, {"measurement": "Selectivity ratio", "setting": "[27]", "value": 200}]}
{"compound": "O=C(NCCCCCCCn1cc(-c2cccnc2)nn1)c1ccccc1-n1cc(CN2CCCC2)nn1", "values": [{"measurement": "viability at 48 h, 1 µM", "setting": "[1]", "value": 88.9, "unit": "%"}, {"measurement": "EC50", "setting": "[2]", "value": "> 10000", "unit": "nM"}, {"measurement": "IC50", "setting": "[3]", "value": 25.4, "unit": "nM"}, {"measurement": "solubility kinetic", "setting": "[4]", "value": "200 to 500", "unit": "µM"}, {"measurement": "viability at 10 µM", "setting": "[28]", "value": 61.9, "unit": "%"}]}
{"compound": "O=C(O)c1cccc(-c2ccccc2C(=O)NCCCCCCCn2cc(-c3cccnc3)nn2)c1", "values": [{"measurement": "viability at 48 h, 1 µM", "setting": "[1]", "value": 78.4, "unit": "%"}, {"measurement": "EC50", "setting": "[2]", "value": "> 500", "unit": "nM"}, {"measurement": "IC50", "setting": "[3]", "value": "> 500", "unit": "nM"}]}
